Read-outs that look alike come from different tables or passages of the source.
Tests used:
[1] = tested on: α-glucosidase; settings: cited from earlier work
[2] = biological target: T1, α-glucosidase (Saccharomyces cerevisiae, UniProt P53341); assay: Kinetic analysis of inhibitory type; assay type: biochemical; settings: Lineweaver–Burk plots
[3] = biological target: Saccharomyces cerevisiae α-glucosidase (Saccharomyces cerevisiae, UniProt P53341); assay: α-Glucosidase enzyme activity; assay type: biochemical; settings: at the concentration of 125 μmol L^−1
Saccharomyces cerevisiae α-glucosidase, sequence (P53341 whole entry): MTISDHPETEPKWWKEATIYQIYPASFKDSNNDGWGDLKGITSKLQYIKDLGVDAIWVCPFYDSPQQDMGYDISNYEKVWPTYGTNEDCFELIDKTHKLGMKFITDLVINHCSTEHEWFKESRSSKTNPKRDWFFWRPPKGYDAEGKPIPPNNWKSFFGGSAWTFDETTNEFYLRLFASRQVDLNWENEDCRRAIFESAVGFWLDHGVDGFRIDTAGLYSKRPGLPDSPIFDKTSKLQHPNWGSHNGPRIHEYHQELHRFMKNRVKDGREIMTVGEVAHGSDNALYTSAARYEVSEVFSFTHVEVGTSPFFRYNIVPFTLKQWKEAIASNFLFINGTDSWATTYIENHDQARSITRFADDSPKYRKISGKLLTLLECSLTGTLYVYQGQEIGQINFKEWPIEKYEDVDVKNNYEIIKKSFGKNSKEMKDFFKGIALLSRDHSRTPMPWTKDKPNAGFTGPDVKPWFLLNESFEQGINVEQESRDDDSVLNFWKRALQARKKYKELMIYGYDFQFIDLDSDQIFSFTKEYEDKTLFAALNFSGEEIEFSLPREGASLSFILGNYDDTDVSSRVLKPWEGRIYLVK

[4] = biological target: T1, α-glucosidase; assay: Fluorescence quenching and thermodynamic analysis; assay type: binding; settings: for ΔH° enthalpy change / ΔS° entropy change: van't Hoff plot over 298, 304, 310 K
[5] = biological target: T1, α-glucosidase; assay: Reversibility, plots of v vs. [α-glucosidase]; assay type: biochemical; settings: myricetin 0–6.25 × 10^−5 mol L^−1, c(pNPG) = 3.13 × 10^−4 mol L^−1
[6] = biological target: T1, α-glucosidase; assay: CD spectroscopy of secondary structure
Outline: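 Far-UV CD spectra (190–250 nm) were recorded for S. cerevisiae α-glucosidase held at 2 μmol L−1, with test flavonol added at flavonol:enzyme molar ratios of 0:1, 40:1 and 80:1. Each spectrum was averaged over three scans under constant nitrogen flush, and the buffer signal was subtracted. Experiments were done in triplicate.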

[7] = clinically used antidiabetic drugs
[8] = natural α-glucosidase inhibitors
[9] = molar ratio of myricetin to α-glucosidase 40 : 1
[10] = molar ratio of myricetin to α-glucosidase 80 : 1

T1 sequence (P53341 whole entry): as above

| Compound | type of α-glucosidase inhibition (reported) [1, 7] | Inhibitory type [2] | type of α-glucosidase inhibition (reported) [1, 8] | Ksv, Stern–Volmer quenching constant ([4]; 298 K) | n, number of binding sites per protein molecule ([4]; 298 K) | ΔG° free energy change ([4]; 298 K) [kcal/mol] | Ksv, Stern–Volmer quenching constant ([4]; 304 K) | n, number of binding sites per protein molecule ([4]; 304 K) | ΔG° free energy change ([4]; 304 K) [kcal/mol] | n, number of binding sites per protein molecule ([4]; 310 K) | ΔG° free energy change ([4]; 310 K) [kcal/mol] | ΔH° enthalpy change [4] [kcal/mol] | ΔS° entropy change [4] [J mol^−1K^−1] | further results |
| --- | --- | --- | --- | --- | --- | --- | --- | --- | --- | --- | --- | --- | --- | --- |
| C[C@H]1O[C@H](O[C@H]2[C@H](O)[C@@H](O)[C@@H](O[C@H]3[C@H](O)[C@@H](O)C(O)O[C@@H]3CO)O[C@@H]2CO)[C@H](O)[C@@H](O)[C@@H]1N[C@H]1C=C(CO)[C@@H](O)[C@H](O)[C@H]1O (stereo partly drawn) [acarbose, reference compound] | competitive inhibitors | Competitive |  |  |  |  |  |  |  |  |  |  |  |  |
| O=c1c(O)c(-c2ccccc2)oc2cc(O)cc(O)c12 [galangin] |  |  | mixed-type |  |  |  |  |  |  |  |  |  |  |  |
| O=c1c(-c2ccc(O)cc2)coc2cc(O)cc(O)c12 [genistein] |  |  | mixed-type |  |  |  |  |  |  |  |  |  |  |  |
| O=c1c(O)c(-c2ccc(O)cc2)oc2cc(O)cc(O)c12 [kaempferol] |  | Mixed-type |  | 9.91 ± 0.08 ×10^4 L mol^−1 | 0.87 ± 0.01 | -6.938 ± 0.0072 | 8.81 ± 0.05 ×10^4 L mol^−1 | 0.93 ± 0.01 | -7.032 ± 0.0024 | 0.98 ± 0.01 | -7.122 ± 0.0048 | -2.32 ± 0.237 | 64.84 ± 3.25 | inhibition of the activity of α-glucosidase [3]: approximately 60%; Ksv, Stern–Volmer quenching constant ([4]; 310 K): 8.04 ± 0.02 ×10^4 L mol^−1 |
| O=c1cc(-c2ccc(O)c(O)c2)oc2cc(O)cc(O)c12 [luteolin] |  |  | mixed-type |  |  |  |  |  |  |  |  |  |  |  |
| OCCN1C[C@H](O)[C@@H](O)[C@H](O)[C@H]1CO [miglitol] | competitive inhibitors |  |  |  |  |  |  |  |  |  |  |  |  |  |
| O=c1c(O)c(-c2ccc(O)cc2O)oc2cc(O)cc(O)c12 [morin] |  |  | mixed-type |  |  |  |  |  |  |  |  |  |  |  |
| O=c1c(O)c(-c2cc(O)c(O)c(O)c2)oc2cc(O)cc(O)c12 [myricetin] |  | Mixed-type |  | 14.26 ± 0.03 ×10^4 L mol^−1 | 0.99 ± 0.01 | -7.012 ± 0.012 | 13.81 ± 0.04 ×10^4 L mol^−1 | 1.04 ± 0.01 | -7.075 ± 0.0096 | 1.06 ± 0.01 | -7.139 ± 0.0096 | -3.862 ± 0.136 | 44.22 ± 1.17 | reversibility of inhibition [5]: reversible inhibitor; random coil percentage of α-glucosidase [6, 9]: 28.0%; α-helix content of α-glucosidase [6, 9]: 17.6%; β-sheet proportion of α-glucosidase [6, 9]: 45.7%; β-turn content of α-glucosidase [6, 9]: 8.7%; random coil percentage of α-glucosidase [6, 10]: 28.2%; α-helix content of α-glucosidase [6, 10]: 15.5%; β-sheet proportion of α-glucosidase [6, 10]: 49.9%; β-turn content of α-glucosidase [6, 10]: 6.4%; Ksv, Stern–Volmer quenching constant ([4]; 310 K): 13.05 ± 0.03 ×10^4 L mol^−1 |
| O=c1c(O)c(-c2ccc(O)c(O)c2)oc2cc(O)cc(O)c12 [quercetin] |  | Mixed-type |  | 11.42 ± 0.06 ×10^4 L mol^−1 | 0.97 ± 0.01 | -6.948 ± 0.0072 | 11.20 ± 0.06 ×10^4 L mol^−1 | 0.99 ± 0.01 | -7.027 ± 0.0072 | 1.01 ± 0.01 | -7.108 ± 0.0096 | -2.923 ± 0.234 | 56.51 ± 3.27 | inhibition of the activity of α-glucosidase [3]: approximately 75% |
| OCC(CO)N[C@H]1C[C@](O)(CO)[C@@H](O)[C@H](O)[C@H]1O [voglibose] | competitive inhibitors |  |  |  |  |  |  |  |  |  |  |  |  |  |
